Experimental data reported in ChEMBL document CHEMBL3576819, “Design, synthesis, biological evaluation and molecular docking studies of phenylpropanoid derivatives as potent anti-hepatitis B virus agents” (Eur J Med Chem, 2015).

What was measured:
Hepatitis B virus [1] = experiment: Antiviral activity against Hepatitis B virus infected in human HepG2.2.15 cells assessed as inhibition of HBsAg secretion at 75 uM after 3 days by ELISA; format: functional; conditions: HepG2 2.2.15, 72 h
Method in brief: (§1)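 HepG2.2.15 cells (MEM, 10% FBS, 380 µg/ml G418) seeded at 1×10^5 cells/ml, held 24 h at 37 °C, then treated with various drug concentrations; medium with drug renewed every 3 d for up to 9 d. Culture medium sampled on days 3, 6 and 9, stored at -20 °C, and assayed for secreted antigen. Lamivudine as positive control; IC50 = 50% inhibition of secretion; means of at least two experiments.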

[2] = Cytotoxicity against human HepG2.2.15 cells assessed as cell death after 9 days by MTT assay; format: cell-based, HepG2 2.2.15
Method in brief: (§2)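 HepG2.2.15 cells (MEM, 10% FBS, 380 µg/ml G418, 37 °C, 5% CO2) seeded at 1×10^5 cells/ml, cultured 24 h, then exposed to various drug concentrations; drug-containing medium renewed every 3 d. OD read at 450 nm after 9 days; percent cell death calculated; CC50 = concentration killing 50% of cells. Means of at least two experiments.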

Hepatitis B virus [3] = experiment: Antiviral activity against Hepatitis B virus infected in human HepG2.2.15 cells assessed as inhibition of HBsAg secretion at 300 uM after 3 days by ELISA; format: functional; conditions: HepG2 2.2.15, 72 h; method in brief: as §1
Hepatitis B virus [4] = experiment: Antiviral activity against Hepatitis B virus infected in human HepG2.2.15 cells assessed as inhibition of HBeAg secretion at 300 uM after 9 days by ELISA; format: functional; conditions: HepG2 2.2.15, 216 h; method in brief: as §1
Hepatitis B virus [5] = experiment: Antiviral activity against Hepatitis B virus infected in human HepG2.2.15 cells assessed as inhibition of HBV DNA copies per uL at 37.5 uM after 6 days by real-time fluorescence quantitative PCR analysis; format: functional; conditions: HepG2 2.2.15, 144 h
Hepatitis B virus [6] = experiment: Antiviral activity against Hepatitis B virus infected in human HepG2.2.15 cells assessed as inhibition of HBV DNA copies per uL at 150 uM after 6 days by real-time fluorescence quantitative PCR analysis; format: functional; conditions: HepG2 2.2.15, 144 h
Hepatitis B virus [7] = experiment: Antiviral activity against Hepatitis B virus infected in human HepG2.2.15 cells assessed as inhibition of HBV DNA copies per uL at 150 uM after 3 days by real-time fluorescence quantitative PCR analysis; format: functional; conditions: HepG2 2.2.15, 72 h
Hepatitis B virus [8] = experiment: Antiviral activity against Hepatitis B virus infected in human HepG2.2.15 cells assessed as inhibition of HBeAg secretion at 37.5 uM after 3 days by ELISA; format: functional; conditions: HepG2 2.2.15, 72 h; method in brief: as §1
Hepatitis B virus [9] = experiment: Antiviral activity against Hepatitis B virus infected in human HepG2.2.15 cells assessed as inhibition of HBV DNA copies per uL at 150 uM after 9 days by real-time fluorescence quantitative PCR analysis; format: functional; conditions: HepG2 2.2.15, 216 h
Hepatitis B virus [10] = experiment: Antiviral activity against Hepatitis B virus infected in human HepG2.2.15 cells assessed as cell survival at 150 uM after 9 days (reference value: 100%); format: functional; conditions: HepG2 2.2.15, 216 h; method in brief: as §2
[11] = Selectivity index, ratio of CC50 for human HepG2.2.15 cells to IC50 for Hepatitis B virus infected in human HepG2.2.15 cells assessed as inhibition of HBeAg secretion; format: functional
Method in brief: (§3)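 Selectivity index computed as CC50/IC50, with CC50 from cell death of HepG2.2.15 cells after 9 days of treatment (OD 450 nm) and IC50 from 50% inhibition of HBeAg or HBsAg secretion in the same cells; medium with drug renewed every 3 d.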

Hepatitis B virus [12] = experiment: Antiviral activity against Hepatitis B virus infected in human HepG2.2.15 cells assessed as inhibition of HBsAg secretion at 37.5 uM after 6 days by ELISA; format: functional; conditions: HepG2 2.2.15, 144 h; method in brief: as §1
Hepatitis B virus [13] = experiment: Antiviral activity against Hepatitis B virus infected in human HepG2.2.15 cells assessed as inhibition of HBV DNA copies per uL at 75 uM after 6 days by real-time fluorescence quantitative PCR analysis; format: functional; conditions: HepG2 2.2.15, 144 h
[14] = Selectivity index, ratio of CC50 for human HepG2.2.15 cells to IC50 for Hepatitis B virus infected in human HepG2.2.15 cells assessed as inhibition of HBsAg secretion; format: functional; method in brief: as §3
Hepatitis B virus [15] = experiment: Antiviral activity against Hepatitis B virus infected in human HepG2.2.15 cells assessed as inhibition of HBV DNA copies per uL at 37.5 uM after 3 days by real-time fluorescence quantitative PCR analysis; format: functional; conditions: HepG2 2.2.15, 72 h
Hepatitis B virus [16] = experiment: Antiviral activity against Hepatitis B virus infected in human HepG2.2.15 cells assessed as inhibition of HBsAg secretion at 37.5 uM after 3 days by ELISA; format: functional; conditions: HepG2 2.2.15, 72 h; method in brief: as §1

SMILES | inhibition at 75 µM (Hepatitis B virus [1]) | CC50 at 216 h [2] | inhibition at 300 µM (Hepatitis B virus [3]) | inhibition at 300 µM (Hepatitis B virus [4]) | inhibition at 37.5 µM (Hepatitis B virus [5]) | inhibition at 150 µM (Hepatitis B virus [6]) | inhibition at 150 µM (Hepatitis B virus [7]) | inhibition at 37.5 µM (Hepatitis B virus [8]) | inhibition at 150 µM (Hepatitis B virus [9]) | viability at 150 µM (Hepatitis B virus [10]) | Ratio CC50/IC50 [11] | inhibition at 37.5 µM (Hepatitis B virus [12]) | inhibition at 75 µM (Hepatitis B virus [13]) | Ratio CC50/IC50 [14] | inhibition at 37.5 µM (Hepatitis B virus [15]) | inhibition at 37.5 µM (Hepatitis B virus [16])
O=C(/C=C/c1ccc2c(c1)OCO2)O/N=C/c1ccccn1 | 58% | 253 µM | 75.8% | 96.4% | 38.1% | 61.6% | 45.8% | 31.7% | 72.2% | 53.8% | 40.82 | 55.4% | 47.6% | 17.85 | 30.4% | 36.4%
COc1cc(/C=C/C(=O)O/N=C/c2ccccn2)cc2c1OCO2 | 27.2% | 645 µM | 58.5% | 82.6% | 26.9% | 44.8% | 34.9% | 17.8% | 54.5% | 82.8% | 8.85 | 25.3% | 39.2% | 10.27 | 21.6% | 17.2%
COc1cc(/C=C/C(=O)O/N=C/c2ccco2)cc2c1OCO2 | 38.8% | 820 µM | 66.2% | 74.6% | 27.6% | 42.9% | 40.7% | 24.9% | 52% | 91.5% | 10.89 | 24.9% | 39.4% | 12.9 | 19.8% | 22.3%
Nc1ccn([C@@H]2CS[C@H](CO)O2)c(=O)n1 [LAMIVUDINE] | 22% | 568 µM | 37.3% | 4% | 38.6% | 66.8% | 46.6% | 10.1% | 81.6% | 82.4% | 2.13 | 7.98% | 58.9% | 2.42 | 40% | 11.6%
